# Shown are actives, neighbours in structure and some others; about 2.3% of the full set was active somewhere.
# TRPC6 act: mouse TRPC6 channel activation | Q61143 | HEK293-TRPC6 membrane potential dye fluorescence; active compounds read high | B-score at 10 µM | hit rate 0.13% among 310,000 | AID 2550;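 active = B-score of the integrated fluorescence ratio above library mean plus 3 SD, and starting fluorescence ratio within library mean plus 5 SD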;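 note: higher score means more depolarization so channel activation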
# TRPC6 inhibitor: blocks the mouse TRPC6 cation channel. HEK293-TRPC6, membrane potential dye, ACh-evoked depolarization; active compounds read low. B-score at 10 µM. hit rate 1.1% among 310,000;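 active = B-score under library mean minus 3 SD, initial fluorescence not abnormally high, positive integrated signal ratio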;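 note: B-score derived from integrated fluorescence ratio over the kinetic read; more negative B-score means stronger inhibition of depolarization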
# TRPC4 potent: TRPC4 (mouse) allosteric potentiation. HEK293 TRPC4beta/mu-opioid, DAMGO EC20, Fluo-4 Ca2+ flux; active compounds read high. B-score at 10 µM. hit rate 0.42% among 310,000;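 active = B-score of calcium response area above 5 SD of library B-scores, with initial fluorescence ratio within 5 SD of library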;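 note: B-score of integrated fluorescence ratio over time as area under calcium response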
# TRPC4 agonist: opens the mouse TRPC4 cation channel | Q9QUQ5 | HEK293 TRPC4beta/mu-opioid, Fluo4 calcium fluorescence; active compounds read high | B-score at 10 µM | hit rate 0.49% among 310,000 | AID 2237;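 active = B-score above 5 SD of library B-scores, and initial fluorescence ratio not above library mean plus 5 SD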;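 note: positive B-score marks a calcium rise read as TRPC4 activation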
#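 Assay system – TRPC4beta and mu-opioid receptor HEK293 stable cells · Measured by – Fluo4 fluorescence, kinetic · Schedule – dye loading 45 min room temperature, 110 s kinetic read · Read-out – B-scored integrated calcium fluorescence ratio · Controls – buffer and maximal DAMGO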
# TRPC4 inh: inhibitors of mouse TRPC4 channel. Q9QUQ5. HEK293 TRPC4beta/mu-opioid, DAMGO-evoked Fluo4 calcium flux; active compounds read low. B-score at 10 µM. hit rate 0.39% among 300,000;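 active = B-score over 3 SD under the library average, no early fluorescence shift, positive overall ratio signal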
#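 material = TRPC4beta/mu-opioid receptor HEK293 cell line | probe or stimulus = sequential submaximal and maximal DAMGO stimulation | compound dosing = one concentration per compound | measured by = Fluo4 Ca2+ flux fluorescence | evaluation = integrated fluorescence ratio relative to baseline, converted to per-well B score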
# Numbers without * were called inactive; i = inactive.
SMILES,TRPC6 act,TRPC6 inhibitor,TRPC4 potent,TRPC4 agonist,TRPC4 inh
Cc1csc(/C(=N/OC(=O)c2ccco2)C(N)=O)n1,i,i,10*,i,i
Cc1c(Cl)c(C(=O)Nc2nc3ccccc3n2CCN2CCCCC2)nn1C,i,-8.21*,i,i,i
COc1cc(/C=N/NC(=O)c2ccc(-c3ccccc3)cc2)cc(OC)c1OC,i,i,i,i,i
COc1cccc(NC(=O)c2ccc3c(c2)C(=O)N(CC2CCCO2)C3=O)c1 (stereo not drawn),i,i,i,i,i
COc1ccccc1N1CCN(C2CCCN(S(=O)(=O)c3ccccc3)C2)CC1 (stereo not drawn),i,i,i,i,-6*
COc1ccc(C(CNC(=O)CN2C(=O)NC3(CCCC3)C2=O)N(C)C)cc1 (stereo not drawn),i,i,i,134*,i
CNC(=S)N1N=C(c2ccccc2)CC1c1ccc(OC)c(OC)c1 (stereo not drawn),i,i,11*,i,i
Cn1c(=O)n(C)c2cc([N+](=O)[O-])c(N3CCN(S(=O)(=O)c4ccc5ccccc5c4)CC3)cc21,i,i,i,i,i
COc1ccc(C)cc1S(=O)(=O)NC1CCCC1,i,i,i,i,i
OCC1CCCN(c2nc(CN3CCCCC3)nc3scc(-c4ccccc4)c23)C1 (stereo not drawn),i,i,i,i,i
COc1ccc(-n2c(C)nnc2SCC(=O)N2CCOCC2)cc1,i,i,i,i,i
O=C(CCc1ccccc1)Oc1ccccc1[N+](=O)[O-],i,i,i,i,i
Cc1cccc(C(=O)OC2CCCN(C)C2)c1C (stereo not drawn),i,i,i,95*,i
CN(C)C(=S)Nc1ccc(S(=O)(=O)N2CCCCC2)cc1,i,i,i,i,i
COc1cc(NC(=O)CN2CCN(Cc3ccc4c(c3)OCO4)CC2)cc(OC)c1,i,i,i,i,i
Cc1ccc(S(=O)(=O)CC(=O)Nc2nccs2)cc1,i,i,i,i,i
FC(F)(F)c1cnc(N2CCCN(C(=S)Nc3ccccc3)CC2)c(Cl)c1,i,i,i,159*,i
CC(C)c1ccccc1NC(=S)NN(Cc1ccccc1)c1ccccc1,i,i,27*,i,i
Cc1ccc(C)c2[nH]c(=O)c(CN(CC3CCCO3)C(=S)NCc3ccco3)cc12 (stereo not drawn),i,i,i,i,-6*
Cc1ccccc1Nc1cc(C)c2c(O)cccc2n1,i,i,i,72*,i
O=C(NCCOc1ccccc1)c1cc(S(=O)(=O)N2CCOCC2)ccc1F,i,i,i,i,i
CCCc1nc(N2CCOCC2)c(C#N)c2c1CCCC2,i,i,i,i,i
CNCCCOc1ccc(C)cc1Br,i,i,14*,i,i
O=[N+]([O-])c1ccc(-c2ccc(/C=N/n3cnnc3)o2)c(Br)c1,i,i,i,i,i
CN1c2ccccc2C(=O)/C(=C\Nc2ccc(F)cc2F)S1(=O)=O,i,i,i,i,i
SMILES,TRPC6 act,TRPC6 inhibitor,TRPC4 potent,TRPC4 agonist,TRPC4 inh
Cc1ccc(S(=O)(=O)NC2c3cccc4cccc(c34)C2Sc2nc(C)cc(C)n2)cc1 (stereo not drawn),i,i,i,i,i
COc1ccc(-c2c(NC(=O)c3ccco3)n(-c3ccccc3)nc(C)c2=O)cc1,i,i,i,i,i
CCOC(=O)N1CCc2c(sc(NC(=O)CN3CCOCC3)c2C(=O)Nc2ccccc2)C1,i,i,i,i,i
O=C(c1ccc(Cl)c(Cl)c1)N(Cc1ccco1)c1ccc(O)cc1,i,i,i,i,-7*
CC(Oc1ccccc1)C(=O)N=C1SC2CS(=O)(=O)CC2N1c1ccc(F)cc1 (stereo not drawn),i,i,i,i,i
COc1ccc(CN2CCN(c3nc4ccccc4s3)CC2)cc1,i,i,23*,i,i
Cc1cc(C)cc(N(CC(=O)Nc2ccc(C(F)(F)F)cc2)S(=O)(=O)c2c(C)[nH]c(=O)[nH]c2=O)c1,i,i,i,i,i
CN1CCN(Cc2c(C(=O)N/N=C/c3cccc(Br)c3)nnn2-c2nonc2N)CC1,i,i,i,43*,i
CCC(C(=O)Nc1ccccc1OC)n1c(C(=O)OC)cc2ccsc21 (stereo not drawn),i,i,15*,i,i
COc1ccccc1C1/C(=C(\O)c2ccc3c(c2)OCCO3)C(=O)C(=O)N1Cc1cccnc1 (stereo not drawn),i,i,i,i,-6*
Clc1ccccc1CSc1nc2ccncc2[nH]1,i,i,i,i,-6*
Cc1cc(=O)oc2c(C)c(OCC(=O)NC3CCN(Cc4ccccc4)CC3)ccc12,i,i,i,i,i
Cc1ccc(NC(=O)c2cccs2)cc1,i,i,i,77*,-6*
C/C(=N\N(c1ccccc1)c1ccccc1)c1ccc(N)cc1,i,i,24*,i,i
Cn1c(=O)c(C=Nc2ccccc2)c(O)c2ccccc21,i,i,i,i,i
CCc1cccc(OCCCCNCCCOC)c1,i,i,i,i,i
CCOC(=O)C1CCN(C(c2ccccn2)c2c(C)[nH]c3ccccc23)CC1 (stereo not drawn),i,-5.83*,i,i,i
Cc1c(-n2c(=O)n(Cc3ccccc3)c(=O)c3[nH]cnc32)cccc1S(C)=O (stereo not drawn),i,i,i,i,i
O=C(Nc1nccs1)c1cc2cc(Cl)ccc2oc1=O,i,i,i,i,i
COc1ccc(OCC(O)CN2CCC(CN3C(=O)c4cccc5cccc(c45)C3=O)CC2)cc1 (stereo not drawn),i,i,i,i,i
O=C(CCN1C(=O)[C@@H]2Cc3ccccc3CN2C1=O)N[C@H](C(=O)O)c1ccccc1,i,i,i,i,i
COc1ccccc1Oc1nc(C)c(C(C)=O)cc1C#N,i,i,12*,i,i
CN1C(=O)[C@H]2[C@@H](C3CC3)N3C(=O)CN(CC4CC4)C(=O)[C@@]3(C)[C@H]2C1=O,i,i,i,i,i
O=[N+]([O-])c1ccc(C2CNC(c3ccccc3)O2)cc1 (stereo not drawn),i,i,14*,i,i
NC(=O)c1ccccc1NC(=O)c1ccccc1Cl,i,i,i,i,i
Cc1cc(C[n+]2cc(Cl)ccc2N)c2ncccc2c1,i,i,i,i,i
COC(=O)C1CCN(Cc2cn(-c3ccccc3)nc2-c2ccc3c(c2)OCO3)CC1,i,i,i,83*,i

# Screening data as filed in PubChem.
